Measurements taken from ChEMBL document CHEMBL1152486, “Synthesis and antitumor activity of optically active thiourea and their 2-aminobenzothiazole derivatives: a novel class of anticancer agents” (Eur J Med Chem, 2009).
pIC50: −log10 of the molar value.

Columns and labels:
Assay type in all cases: functional, cell-based; call rule not given here
[1] = Cytotoxicity against mouse EAC after 24 hrs by MTT assay; conditions: Ehrlich
Procedure, shortened: (§1)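 Standard MTT, 24 h exposure. Cells plated at 10^4/well and allowed 24 h to attach, then exposed to 1–100 μM compound (dissolved in 0.1% DMSO, diluted in medium; vehicle controls 0.1% DMSO). MTT 1 mg/ml for 4 h at 37 °C, formazan dissolved in DMSO, absorbance read at 540 nm. IC50 taken as concentration giving 50% growth inhibition; triplicate.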

MCF7 [2] = experiment: Cytotoxicity against human MCF7 cells after 24 hrs by MTT assay; procedure, shortened: as §1
HeLa = experiment: Cytotoxicity against human HeLa cells after 24 hrs by MTT assay; procedure, shortened: as §1
MCF7 [3] = experiment: Cytotoxicity against human MCF7 cells by MTT assay
Procedure, shortened: (§2)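 MCF-7 time-course MTT. Cells seeded at 5 × 10^3/well and exposed to 1–50 μM compound. Percentage cytotoxicity and IC50 determined at 24, 48 and 72 h of drug incubation. MTT read-out at 540 nm after formazan solubilization in DMSO.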

MCF7 [4] = experiment: Cytotoxicity against human MCF7 cells after 48 hrs by MTT assay; conditions: MCF7, 48 h; procedure, shortened: as §2
MCF7 [5] = experiment: Cytotoxicity against human MCF7 cells after 72 hrs by MTT assay; conditions: MCF7, 72 h; procedure, shortened: as §2
MCF7 [6] = experiment: DNA damaging activity in human MCF7 cells assessed as increase in tail moment after 24 hrs by alkaline comet assay
Procedure, shortened: (§3)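 Alkaline comet assay in MCF-7 after 24 h exposure to 5–50 μM. About 20,000 cells embedded in 0.75% low-melt agarose over a 1.5% agarose layer. Alkaline unwinding 1 h, then electrophoresis at pH 13 for 20 min, 16 V. Ethidium bromide staining; ~50 cells scored per slide, two slides per concentration; means ± SEM.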

MCF7 [7] = experiment: DNA damaging activity in human MCF7 cells assessed as elongated tail length after 24 hrs by alkaline comet assay; procedure, shortened: as §3
MCF7 [8] = experiment: DNA damaging activity in human MCF7 cells assessed as olive tail moment after 24 hrs by alkaline comet assay; procedure, shortened: as §3
MCF7 [9] = experiment: DNA damaging activity in human MCF7 cells assessed as tail DNA content after 24 hrs by alkaline comet assay; procedure, shortened: as §3

Compound | pIC50 [1] | IC50 (MCF7 [2]) | pIC50 (HeLa) | other results
CC(Nc1nc2cc(Cl)c(F)cc2s1)C1CCCCC1 (single isomer, unassigned) | 4.53 | Dose-dependent effect | 4.14 | –
COc1ccc(C(C)Nc2nc3cc(Cl)c(F)cc3s2)cc1 (single isomer, unassigned) | 4.12 | Dose-dependent effect | – | –
C[C@@H](NC(=S)Nc1ccc(F)c(Cl)c1)c1ccc(Cl)cc1 | 4.76 | Dose-dependent effect | 4.37 | IC50 (MCF7 [3]): tde; pIC50 (MCF7 [4]): 4.79; pIC50 (MCF7 [5]): 4.94; Activity (MCF7 [6]): Dose-dependent effect; Activity (MCF7 [7]): Dose-dependent effect; Activity (MCF7 [8]): Dose-dependent effect; Activity (MCF7 [9]): Dose-dependent effect
CCCCCC[C@@H](C)NC(=S)Nc1ccc(F)c(Cl)c1 | 4.59 | Dose-dependent effect | 4.31 | –
C[C@@H](NC(=S)Nc1ccc(F)c(Cl)c1)c1ccccc1 | 4.63 | Dose-dependent effect | 4.18 | –
COc1ccc([C@@H](C)NC(=S)Nc2ccc(F)c(Cl)c2)cc1 | 4.34 | Dose-dependent effect | 4.11 | –
COc1cccc2c1C(=O)c1c(O)c3c(c(O)c1C2=O)C[C@@](O)(C(=O)CO)C[C@@H]3O[C@H]1C[C@H](N)[C@H](O)[C@H](C)O1 [DOXORUBICIN] | 5.38 | Dose-dependent effect | – | –
C[C@@H](NC(=S)Nc1ccc(F)c(Cl)c1)c1ccc(F)cc1 | 4.52 | Dose-dependent effect | 4.15 | –
Fc1ccc(NC(=S)NC2CCCCC2OCc2ccccc2)cc1Cl (stereo not drawn) | 4.97 | Dose-dependent effect | 4.47 | IC50 (MCF7 [3]; TDE = time-dependent effect): tde; pIC50 (MCF7 [4]): 4.89; pIC50 (MCF7 [5]): 5.06
Fc1cc2sc(N[C@@H]3CCCC[C@@H]3OCc3ccccc3)nc2cc1Cl | 4.69 | Dose-dependent effect | 4.22 | –
CCC(Nc1nc2cc(Cl)c(F)cc2s1)c1ccccc1 (single isomer, unassigned) | 4.49 | Dose-dependent effect | 4.27 | –
C[C@@H](Nc1nc2cc(Cl)c(F)cc2s1)c1ccc(Cl)cc1 | 4.59 | Dose-dependent effect | 4.16 | –
CC(Nc1nc2cc(Cl)c(F)cc2s1)c1ccc(F)cc1 (single isomer, unassigned) | 4.45 | Dose-dependent effect | 4.21 | –
CC[C@@H](NC(=S)Nc1ccc(F)c(Cl)c1)c1ccccc1 | 4.10 | Dose-dependent effect | – | –
CC(Nc1nc2cc(Cl)c(F)cc2s1)c1ccccc1 (single isomer, unassigned) | 4.44 | Dose-dependent effect | 4.23 | –
CCCCCC[C@@H](C)Nc1nc2cc(Cl)c(F)cc2s1 | 4.61 | Dose-dependent effect | 4.32 | IC50 (MCF7 [3]; TDE = time-dependent effect): tde; pIC50 (MCF7 [4]): 4.60; pIC50 (MCF7 [5]): 4.82
